Experimental data: ChEMBL document CHEMBL1764975, “A new DNA gyrase inhibitor subclass of the cyclothialidine family based on a bicyclic dilactam-lactone scaffold. Synthesis and antibacterial properties” (J Med Chem, 2011)
≈ marks a conversion by molar mass, not a printed value.

What was measured:
Staphylococcus aureus [1] = assay: (§1) Antimicrobial activity against Staphylococcus aureus Smith after 18 hrs by agar dilution method; format: functional
In short: (§2)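 Agar dilution on Mueller-Hinton medium, inoculum 10⁴ CFU/spot; MIC is the minimum inhibitory concentration against the named strain.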

Escherichia coli [2] = assay: Inhibition of Escherichia coli DNA gyrase A2B2 complex after 30 mins by supercoiling assay
Staphylococcus aureus [3] = assay: Antimicrobial activity against Staphylococcus aureus Smith infected in iv dosed septicaemia Swiss albino mouse model after 4 days; format: functional; details: 96 h
In short: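 Septicaemia model in mice infected with S. aureus Smith, compound given iv. In experiments with 0-1 survivors among 5-10 control mice, ED₅₀ (mg/kg) taken as lowest dose giving 3-5 survivors out of 5 infected mice.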

Enterococcus faecium = assay: Antimicrobial activity against multidrug-resistant Enterococcus faecium after 18 hrs by agar dilution method; format: functional
In short: (§3)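 Agar dilution on Mueller-Hinton agar, inoculum 10⁴ CFU/spot, against panels of multiresistant clinical strains (S. aureus 11, E. faecalis 16, E. faecium 23). MIC_50/90 in μg/mL taken as the minimum concentration inhibiting at least 50% or 90% of the strains tested.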

Streptococcus pyogenes = assay: Antimicrobial activity against Streptococcus pyogenes b15 after 18 hrs by agar dilution method; format: functional; details: b15, 18 h; in short: as §2
Staphylococcus aureus [4] = assay: Antimicrobial activity against multidrug-resistant Staphylococcus aureus after 18 hrs by agar dilution method; format: functional; in short: as §3
Escherichia coli [5] = assay: Antimicrobial activity against Escherichia coli 25922 after 18 hrs by agar dilution method; format: functional; details: Escherichia coli, 25922, 18 h; in short: as §2
Enterococcus faecalis [6] = assay: Antimicrobial activity against multidrug-resistant Enterococcus faecalis after 18 hrs by agar dilution method; format: functional; in short: as §3
[7] = test system: Stenotrophomonas maltophilia; assay: Antimicrobial activity against Xanthomonas maltophilia IAC 739 after 18 hrs by agar dilution method; format: functional; details: IAC 739, 18 h; in short: as §2
[8] = test system: Staphylococcus epidermidis; assay: Antimicrobial activity against Staphylococcus epidermidis 16/2 after 18 hrs by agar dilution method; format: functional; details: 16/2, 18 h; in short: as §2
Staphylococcus aureus [9] = assay: as §1; format: functional; in short: as §2; remark: listed apart in the source
[10] = Octanol-water partition coefficient, log D of the compound at pH 7.4 by shake-flask method; format: physicochemical
In short: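 Octanol/water partition measured by shake-flask at pH 7.4.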

Staphylococcus aureus [11] = assay: Antimicrobial activity against Staphylococcus aureus ATCC 25923 after 18 hrs by agar dilution method; format: functional; details: ATCC 25923, 18 h; in short: as §2
Enterococcus faecalis [12] = assay: Antimicrobial activity against Enterococcus faecalis 6 after 18 hrs by agar dilution method; details: Enterococcus faecalis, 6, 18 h

Row | Structure (SMILES) | MIC (Staphylococcus aureus [1]) [µg/mL] | MNEC (Escherichia coli [2]) [µg/mL] | ED50 (Staphylococcus aureus [3]) [mg/kg] | also measured
1 | COc1cc(O)c2c(c1Br)C(=O)OCCN(S(C)(=O)=O)CC(=O)N[C@H](c1nc(C)no1)CSC2 | 64 (≈ 110 µM) | 0.1 |  | 
2 | COc1cc(O)c2c(c1Br)C(=O)OCCNCC(=O)N[C@H](c1nc(C)no1)CSC2.Cl | 1 | 0.01 | 25 | 
3 | COc1cc(O)c2c(c1C)C(=O)OCC(=S)NCC(=S)N[C@H](c1nc(C)no1)CSC2 | 0.5 (≈ 1.04 µM) | 0.002 |  | 
4 | COc1cc(O)c2c(c1Br)C(=O)O[C@H](c1ccccc1)C(=O)NCC(=O)N[C@H](c1nc(C)no1)CSC2 | > 64 | 0.2 |  | 
5 | COc1cc(O)c2c(c1Br)C(=O)OCC(=O)N(C)CC(=S)N[C@H](c1nc(C)no1)CSC2 | 0.5 (≈ 0.917 µM) | 0.05 |  | 
6 | COc1cc(O)c2c(c1Br)C(=O)OCCN(C(=O)C(C)(C)C)CC(=O)N[C@H](c1nc(C)no1)CSC2 | 0.5 (≈ 0.854 µM) | 0.05 | > 12 | 
7 | CN[C@H](CC(C)C)C(=O)N[C@H]1C(=O)N[C@@H](CC(N)=O)C(=O)N[C@H]2C(=O)N[C@H]3C(=O)N[C@H](C(=O)N[C@H](C(=O)O)c4cc(O)cc(O)c4-c4cc3ccc4O)[C@H](O)c3ccc(c(Cl)c3)Oc3cc2cc(c3O[C@@H]2O[C@H](CO)[C@@H](O)[C@H](O)[C@H]2O[C@H]2C[C@](C)(N)[C@H](O)[C@H](C)O2)Oc2ccc(cc2Cl)[C@H]1O [VANCOMYCIN] |  |  | 1.5 | MIC50 (Enterococcus faecium): 256 µg/mL (≈ 177 µM); MIC90 (Enterococcus faecium): > 256 µg/mL; MIC (Streptococcus pyogenes): 1 µg/mL (≈ 0.69 µM); MIC50 (Staphylococcus aureus [4]): 2 µg/mL (≈ 1.38 µM); MIC90 (Staphylococcus aureus [4]): 4 µg/mL (≈ 2.76 µM); MIC (Escherichia coli [5]): > 64 µg/mL; MIC50 (Enterococcus faecalis [6]): 2 µg/mL (≈ 1.38 µM); MIC90 (Enterococcus faecalis [6]): 256 µg/mL (≈ 177 µM); MIC [7]: > 64 µg/mL
8 | COc1cc(O)c2c(c1Br)C(=O)O[C@H](C)C(=O)NCC(=S)N[C@H](c1nc(C)no1)CSC2 | 0.5 (≈ 0.917 µM) | 0.2 | > 12.5 | 
9 | C[C@@H](O)[C@H]1C(=O)N2C(C(=O)O)=C(SCCNC=N)C[C@H]12 [IMIPENEM ANHYDROUS] |  |  |  | MIC50 (Enterococcus faecium): 64 µg/mL (≈ 214 µM); MIC90 (Enterococcus faecium): > 64 µg/mL; MIC50 (Staphylococcus aureus [4]): 32 µg/mL (≈ 107 µM); MIC90 (Staphylococcus aureus [4]): 64 µg/mL (≈ 214 µM); MIC50 (Enterococcus faecalis [6]): 2 µg/mL (≈ 6.68 µM); MIC90 (Enterococcus faecalis [6]): 2 µg/mL (≈ 6.68 µM)
10 | COc1cc(O)c2c(c1Br)C(=O)OCC(=O)NCC(=S)N[C@H](c1nc(C)no1)CSC2 | 0.12 (≈ 0.226 µM) | 0.05 | 12.5 | MIC [8]: < 0.12 µg/mL; MIC (Staphylococcus aureus [9]): < 0.12 µg/mL; logD [10]: 2.61; MIC (Staphylococcus aureus [11]): 0.25 µg/mL (≈ 0.47 µM); MIC (Enterococcus faecalis [12]): < 0.12 µg/mL; MIC (Streptococcus pyogenes): 0.12 µg/mL (≈ 0.226 µM); MIC (Escherichia coli [5]): > 64 µg/mL; MIC [7]: 0.25 µg/mL (≈ 0.47 µM)
11 | COc1cc(O)c2c(c1Br)C(=O)OCCN(C(=O)[C@H](C)N)CC(=O)N[C@H](c1nc(C)no1)CSC2.Cl | > 64 | 0.1 |  | 
12 | COc1cc(O)c2c(c1C)C(=O)OC[C@@H](CO)CCC(=O)N[C@H](c1nc(C)no1)CSC2 | 64 (≈ 137 µM) | 0.1 |  | 
13 | COc1cc(O)c2c(c1Br)C(=O)OCC(=O)N(C)CC(=O)N[C@H](c1nc(C)no1)CSC2 | 2 (≈ 3.78 µM) | 0.05 | > 12.5 | 
14 | COc1cc(O)c2c(c1Cl)C(=O)OCCCCC(=S)N[C@H](c1nc(C)no1)CSC2 | 0.25 (≈ 0.53 µM) | 0.002 |  | 
15 | COc1cc(O)c2c(c1Cl)C(=O)OCC(=O)NCC(=O)N[C@H](c1nc(C)no1)CSC2 | 8 (≈ 17 µM) | 0.02 | 25 | 
16 | COc1cc(O)c2c(c1C)C(=O)OCC(=O)NCC(=O)N[C@H](c1nc(C)no1)CSC2 | 8 (≈ 17.8 µM) | 0.01 | > 25 | MIC [8]: 1 µg/mL (≈ 2.22 µM); MIC (Staphylococcus aureus [9]): 8 µg/mL (≈ 17.8 µM); logD [10]: 1.05; MIC (Staphylococcus aureus [11]): 32 µg/mL (≈ 71 µM); MIC (Enterococcus faecalis [12]): 8 µg/mL (≈ 17.8 µM); MIC (Streptococcus pyogenes): 2 µg/mL (≈ 4.44 µM); MIC (Escherichia coli [5]): > 64 µg/mL; MIC [7]: > 64 µg/mL
17 | COc1cc(O)c2c(c1Br)C(=O)OCC(=O)NCC(=O)N[C@H](c1nc(CNC(C)C)no1)CSC2.Cl | 16 | 0.02 |  | 
18 | COc1cc(O)c2c(c1Br)C(=O)OCCN(C(C)=O)CC(=O)N[C@H](c1nc(C)no1)CSC2 | 16 (≈ 29.4 µM) | 0.01 |  | 
19 | COc1cc(O)c2c(c1Cl)C(=O)OCCCCC(=S)N[C@H](c1nc(CN)no1)CSC2.Cl | 0.12 | 0.002 | 6 | MIC [8]: < 0.12 µg/mL; MIC (Staphylococcus aureus [9]): 0.12 µg/mL; logD [10]: 1.89; MIC (Staphylococcus aureus [11]): 0.5 µg/mL; MIC (Enterococcus faecalis [12]): < 0.12 µg/mL; MIC (Streptococcus pyogenes): 0.25 µg/mL; MIC (Escherichia coli [5]): 64 µg/mL; MIC [7]: 4 µg/mL
20 | COc1cc(O)c2c(c1Br)C(=O)OCC(=O)NCC(=O)N[C@H](c1nc(CN)no1)CSC2.Cl | 32 | 0.1 |  | 
21 | COc1cc(O)c2c(c1C)C(=O)OC[C@H](CO)CCC(=O)N[C@H](c1nc(C)no1)CSC2 | 8 (≈ 17.2 µM) | 0.005 |  | 
22 | COc1cc(O)c2c(c1Br)C(=O)OCCN(C)CC(=O)N[C@H](c1nc(C)no1)CSC2.Cl | 1 | 0.05 | > 25 | 
23 | COc1cc(O)c2c(c1C)C(=O)OCC(=O)NCC(=S)N[C@H](c1nc(C)no1)CSC2 | 0.5 (≈ 1.07 µM) | 0.001 | 25 | MIC [8]: < 0.12 µg/mL; MIC (Staphylococcus aureus [9]): 0.5 µg/mL (≈ 1.07 µM); logD [10]: 2.32; MIC (Staphylococcus aureus [11]): 1 µg/mL (≈ 2.14 µM); MIC (Enterococcus faecalis [12]): 0.5 µg/mL (≈ 1.07 µM); MIC (Escherichia coli [5]): > 64 µg/mL; MIC [7]: 4 µg/mL (≈ 8.57 µM)
